From ChEMBL document CHEMBL1132168, “Cycloalkanecarboxylic esters derived from lysergol, dihydrolysergol-I, and elymoclavine as partial agonists and antagonists at rat 5-HT2A receptors: pharmacological evidence that the indolo[4,3-fg]quinoline system of the ergolines is responsible for high 5-HT2A receptor affinity” (J Med Chem, 1999)
“And” between values parts separate entries of the source, which are not always exact repeats. Equal entries are not always repeated.

Key:
[1] = target: T1, 5-hydroxytryptamine receptor 2A (Rattus norvegicus, UniProt P14842); assay: Blocking 5-HT2A receptor-mediated contractions of rat tail artery; format: functional, tissue-based; settings: read-out: pA2 (converted)
T1 sequence (P14842 whole entry): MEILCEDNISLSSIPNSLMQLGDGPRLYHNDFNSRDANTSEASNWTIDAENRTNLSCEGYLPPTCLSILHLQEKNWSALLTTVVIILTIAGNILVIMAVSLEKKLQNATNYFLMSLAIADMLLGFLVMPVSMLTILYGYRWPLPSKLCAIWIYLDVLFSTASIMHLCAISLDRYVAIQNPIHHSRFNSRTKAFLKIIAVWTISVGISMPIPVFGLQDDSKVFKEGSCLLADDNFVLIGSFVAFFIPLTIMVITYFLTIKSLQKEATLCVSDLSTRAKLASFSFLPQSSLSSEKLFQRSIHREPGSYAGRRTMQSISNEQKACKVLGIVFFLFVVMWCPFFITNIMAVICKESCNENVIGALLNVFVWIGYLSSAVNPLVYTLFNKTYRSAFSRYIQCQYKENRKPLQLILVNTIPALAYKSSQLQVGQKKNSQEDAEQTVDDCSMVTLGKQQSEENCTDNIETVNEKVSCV
In short: (§1)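 Endothelium-denuded rat ventral caudal artery segments (4–5 mm), isometric, resting force 5 mN. Segments were primed once with 5-HT 1 μM during 120 min equilibration. Prazosin 30 nM and cocaine 6 μM were present throughout. Two cumulative 5-HT curves were run 60 min apart, the second after 30–60 min with antagonist. pKP by Marano–Kaumann; pA2 by Schild or as apparent pA2. Mean ± SEM, n segments, ≥2 animals.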

[2] = Specificity towards 5-HT2A receptor to that of alpha-1 adrenoceptor.; format: functional
[3] = target: T2, Adrenergic receptor alpha-1 (Rattus norvegicus, UniProt P15823+P23944+P43140); assay: Ability to block alpha-1 adrenergic receptor-mediated contractions of rat aorta.; format: functional
T2 sequence (P15823 whole entry): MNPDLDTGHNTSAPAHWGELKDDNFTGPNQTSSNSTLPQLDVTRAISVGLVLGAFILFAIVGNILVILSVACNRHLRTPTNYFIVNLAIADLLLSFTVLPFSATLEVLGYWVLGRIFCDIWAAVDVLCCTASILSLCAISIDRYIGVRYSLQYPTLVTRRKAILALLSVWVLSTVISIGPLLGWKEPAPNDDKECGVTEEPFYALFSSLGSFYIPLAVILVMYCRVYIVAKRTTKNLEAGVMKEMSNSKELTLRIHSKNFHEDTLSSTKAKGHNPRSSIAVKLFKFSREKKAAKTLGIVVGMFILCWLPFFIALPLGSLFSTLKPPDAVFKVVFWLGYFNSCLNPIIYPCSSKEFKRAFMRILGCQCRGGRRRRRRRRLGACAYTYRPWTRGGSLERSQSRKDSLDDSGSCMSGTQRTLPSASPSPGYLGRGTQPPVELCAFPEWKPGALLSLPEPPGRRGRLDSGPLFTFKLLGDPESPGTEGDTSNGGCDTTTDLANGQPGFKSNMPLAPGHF
T2 sequence (P23944 whole entry): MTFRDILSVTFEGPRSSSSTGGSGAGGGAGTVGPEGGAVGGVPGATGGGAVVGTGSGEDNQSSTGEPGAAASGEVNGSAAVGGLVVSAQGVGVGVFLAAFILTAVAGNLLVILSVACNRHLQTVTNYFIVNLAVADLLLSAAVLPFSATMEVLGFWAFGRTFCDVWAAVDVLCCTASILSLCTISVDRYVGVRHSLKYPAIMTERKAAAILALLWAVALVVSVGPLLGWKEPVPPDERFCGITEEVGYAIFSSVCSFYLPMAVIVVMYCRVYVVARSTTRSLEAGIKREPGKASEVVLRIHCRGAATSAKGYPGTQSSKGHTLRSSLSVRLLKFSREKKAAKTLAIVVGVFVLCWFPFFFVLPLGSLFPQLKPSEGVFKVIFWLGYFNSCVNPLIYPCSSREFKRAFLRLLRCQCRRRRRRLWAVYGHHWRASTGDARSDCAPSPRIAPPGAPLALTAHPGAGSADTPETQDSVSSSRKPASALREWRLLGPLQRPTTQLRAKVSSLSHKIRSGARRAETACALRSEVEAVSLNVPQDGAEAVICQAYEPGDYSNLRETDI
T2 sequence (P43140 whole entry): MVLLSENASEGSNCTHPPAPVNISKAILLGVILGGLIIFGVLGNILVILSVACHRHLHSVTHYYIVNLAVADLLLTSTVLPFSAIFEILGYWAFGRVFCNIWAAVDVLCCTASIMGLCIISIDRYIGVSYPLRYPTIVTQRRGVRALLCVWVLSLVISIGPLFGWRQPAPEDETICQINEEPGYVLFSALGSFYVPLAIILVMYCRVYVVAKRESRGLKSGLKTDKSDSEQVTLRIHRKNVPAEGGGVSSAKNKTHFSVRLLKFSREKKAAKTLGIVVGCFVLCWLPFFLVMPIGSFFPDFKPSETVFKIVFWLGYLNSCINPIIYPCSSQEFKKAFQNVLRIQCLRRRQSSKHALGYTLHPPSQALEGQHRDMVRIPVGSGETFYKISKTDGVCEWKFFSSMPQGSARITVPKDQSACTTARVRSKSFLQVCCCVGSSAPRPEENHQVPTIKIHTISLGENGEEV
In short: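 Endothelium-denuded rat thoracic aorta rings (4–6 mm) in modified Krebs-Henseleit, 37 °C, 95% O2/5% CO2, with (R,S)-propranolol 1 μM. Resting force 20 mN. During 140 min equilibration, rings were stimulated twice with (R)-phenylephrine 100 nM. Two cumulative phenylephrine contraction curves were run, without and then with antagonist added 30 min before.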

[4] = target: 5-hydroxytryptamine receptor 2A (Rattus norvegicus) (UniProt P14842); assay: Effectiveness in blocking 5-HT2A receptor-mediated contractions of rat tail artery; format: functional, tissue-based; in short: as §1
5-hydroxytryptamine receptor 2A (Rattus norvegicus), sequence (P14842 whole entry): as the sequence (P14842 whole entry) above

[5] = target: 5-hydroxytryptamine receptor 2A (Rattus norvegicus) (UniProt P14842); assay: Intrinsic activity towards 5-HT2A receptor of rat tail artery; format: functional, tissue-based
In short: (§2)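 Endothelium-denuded rat caudal artery segments, resting force 5 mN, with prazosin 30 nM and cocaine 6 μM present. Two cumulative curves were run on each segment 60 min apart: first 5-HT, then the test agonist. pKP was taken from a Kenakin plot of equieffective 5-HT and agonist concentrations. Mean ± SEM from n segments, ≥2 animals.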

[6] = target: T1, 5-hydroxytryptamine receptor 2A; assay: Partial agonism at 5-HT2A receptor was evaluated in presence of ketanserin (3-10 nM) in isolated rat tail artery; format: functional, tissue-based; settings: read-out: pA2 (converted)
In short: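 Rat caudal artery, endothelium removed, with prazosin 30 nM and cocaine 6 μM present. A 5-HT curve was followed after 60 min by a cumulative agonist curve, with ketanserin 3 nM added 30 min beforehand. The rightward shift was compared with that in control segments run without ketanserin.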

[7] = target: 5-hydroxytryptamine receptor 2A (Rattus norvegicus) (UniProt P14842); assay: Relative potency towards 5-HT2A receptor of rat tail artery; format: functional, tissue-based; in short: as §2

Compound | Kb [1] [nM] | Specificity [2] | pA2 [3] | pKp [4] | Intrinsic activity [5] | Kb [6] [nM] | Relative potency [7] [%]
COC1CCC(C(=O)OCC2=C[C@@H]3c4cccc5c4c(cn5C(C)C)C[C@H]3N(C)C2)CC1.O=C(O)/C=C\C(=O)O (some centres not stated) | 11.5 | 1260 | 4.84 | – | – | – | –
CN1CC(COC(=O)C2CCCC2)=C[C@@H]2c3cccc4[nH]cc(c34)C[C@H]21.O=C(O)/C=C\C(=O)O | 49 | 21 | 5.99 | – | – | – | –
CN1CC(COC(=O)C2CCCCC2)=C[C@@H]2c3cccc4[nH]cc(c34)C[C@H]21.O=C(O)/C=C\C(=O)O | 39.8 | 32 | 5.89 | – | – | – | –
CC(C)n1cc2c3c(cccc31)C1=C[C@@H](COC(=O)C3CCCCC3)CN(C)[C@@H]1C2.O=C(O)/C=C\C(=O)O | 12 | 1410 | 4.77 | – | – | – | –
CC(C)n1cc2c3c(cccc31)[C@H]1C[C@@H](C)CN(C)[C@@H]1C2.O=C(O)/C=C\C(=O)O | 3.16 | 63 | 6.7 | – | – | – | –
CC(C)n1cc2c3c(cccc31)[C@H]1C[C@@H](COC(=O)C3CCCCCC3)CN(C)[C@@H]1C2.O=C(O)/C=C\C(=O)O | 89.1 | 186 | 4.78 | – | – | – | –
CC1=C[C@@H]2c3cccc4c3c(cn4C(C)C)C[C@H]2N(C)C1.O=C(O)/C=C\C(=O)O | 1.45 | 316 | 6.34 | – | – | – | –
CC(C)n1cc2c3c(cccc31)[C@H]1C=C(COC(=O)C3CCCCCC3)CN(C)[C@@H]1C2.O=C(O)/C=C\C(=O)O | 17 | > 1860 | < 4.5 | – | – | – | –
CC(C)n1cc2c3c(cccc31)[C@H]1C[C@@H](COC(=O)C3CCCCC3)CN(C)[C@@H]1C2.O=C(O)/C=C\C(=O)O | 72.4 | 355 | 4.59 | – | – | – | –
CC(C)n1cc2c3c(cccc31)[C@H]1C=C(COC(=O)C3CCCCC3)CN(C)[C@@H]1C2.O=C(O)/C=C\C(=O)O | 15.8 | 1410 | 4.65 | – | – | – | –
CN1CC(COC(=O)C2CCC2)=C[C@@H]2c3cccc4[nH]cc(c34)C[C@H]21.O=C(O)/C=C\C(=O)O | 77.6 | 5 | 6.42 | – | – | – | –
CC(C)n1cc2c3c(cccc31)[C@H]1C=C(COC(=O)C3CCCC3)CN(C)[C@@H]1C2.O=C(O)/C=C\C(=O)O | 8.91 | 1440 | 4.89 | – | – | – | –
CN1C[C@H](COC(=O)C2CCCC2)C[C@@H]2c3cccc4[nH]cc(c34)C[C@H]21.O=C(O)/C=C\C(=O)O | – | 35 | 5.95 | 7.5 | – | – | –
CN1CC(COC(=O)C2CCCCCC2)=C[C@@H]2c3cccc4[nH]cc(c34)C[C@H]21.O=C(O)/C=C\C(=O)O | 10.7 | 832 | 5.05 | – | – | – | –
CC(C)n1cc2c3c(cccc31)[C@H]1C=C(COC(=O)C3CCC3)CN(C)[C@@H]1C2.O=C(O)/C=C\C(=O)O | 9.33 | 2180 | 4.69 | – | – | – | –
CO[C@H]1CC[C@H](C(=O)OCC2=C[C@@H]3c4cccc5c4c(cn5C(C)C)C[C@H]3N(C)C2)CC1.O=C(O)/C=C\C(=O)O | 7.41 | 2880 | 4.67 | – | – | – | –

Compound | Kb [1] [nM] | Specificity [2] | pA2 [3] | pKp [4] | Intrinsic activity [5] | Kb [6] [nM] | Relative potency [7] [%]
CC(C)n1cc2c3c(cccc31)C1=C[C@@H](COC(=O)C3CC3)CN(C)[C@@H]1C2.O=C(O)/C=C\C(=O)O | 1.82 | 4570 | 5.08 | – | – | – | –
CN1C[C@H](COC(=O)C2CCCCCC2)C=C2c3cccc4[nH]cc(c34)C[C@H]21.O=C(O)/C=C\C(=O)O | – | 95 | 4.73 | 6.71 and 6.35 | 0.18 | 0.776 | 14
CN1C[C@H](COC(=O)C2CCCCC2)C[C@@H]2c3cccc4[nH]cc(c34)C[C@H]21.O=C(O)/C=C\C(=O)O | – | 52 | 5.62 | 7.34 | – | – | –
COC1CCC(C(=O)OCC2=C[C@@H]3c4cccc5[nH]cc(c45)C[C@H]3N(C)C2)CC1.O=C(O)/C=C\C(=O)O (some centres not stated) | 47.9 | 12 | 6.32 | – | – | – | –
CC(C)n1cc2c3c(cccc31)[C@H]1C[C@@H](COC(=O)C3CCCC3)CN(C)[C@@H]1C2.O=C(O)/C=C\C(=O)O | 22.4 | 933 | 4.68 | – | – | – | –
CC(C)n1cc2c3c(cccc31)C1=C[C@@H](COC(=O)C3CCCC3)CN(C)[C@@H]1C2.O=C(O)/C=C\C(=O)O | 5.62 | 4790 | 4.57 | – | – | – | –
CN1C[C@H](COC(=O)C2CCCCCC2)C[C@@H]2c3cccc4[nH]cc(c34)C[C@H]21.O=C(O)/C=C\C(=O)O | – | 174 | 4.86 | 7.1 | – | – | –
CN1C[C@H](COC(=O)C2CC2)C=C2c3cccc4[nH]cc(c34)C[C@H]21.O=C(O)/C=C\C(=O)O | – | 55 | 6.66 | – | 0.21 | 0.741 | 331
CC(C)n1cc2c3c(cccc31)[C@H]1C[C@@H](COC(=O)C3CCC3)CN(C)[C@@H]1C2.O=C(O)/C=C\C(=O)O | 8.71 | 2950 | 4.59 | – | – | – | –
CN1C[C@H](COC(=O)C2CCCC2)C=C2c3cccc4[nH]cc(c34)C[C@H]21.O=C(O)/C=C\C(=O)O | – | 120 | 5.32 | 7.4 and 7.27 | 0.11 | 0.741 | 128
CN1C[C@H](CO)C=C2c3cccc4[nH]cc(c34)C[C@H]21 | – | – | – | 6.88 | 0.18 | 0.794 | 74
CO[C@H]1CC[C@H](C(=O)OCC2=C[C@@H]3c4cccc5[nH]cc(c45)C[C@H]3N(C)C2)CC1.O=C(O)/C=C\C(=O)O | 57.5 | 17 | 6 | – | – | – | –
CN1C[C@H](COC(=O)C2CC2)C[C@@H]2c3cccc4[nH]cc(c34)C[C@H]21.O=C(O)/C=C\C(=O)O | – | 3 | 7.2 | 7.67 | – | – | –
CC(C)n1cc2c3c(cccc31)C1=C[C@@H](COC(=O)C3CCC3)CN(C)[C@@H]1C2.O=C(O)/C=C\C(=O)O | 6.03 | 2950 | 4.75 | – | – | – | –
CN1C[C@H](COC(=O)C2CCC2)C[C@@H]2c3cccc4[nH]cc(c34)C[C@H]21.O=C(O)/C=C\C(=O)O | – | 5 | 6.59 | 7.3 | – | – | –
